Test results from ChEMBL document CHEMBL3526106, “Cytochrome P450 regulation by α-tocopherol in Pxr-null and PXR-humanized mice” (Drug Metab Dispos, 2013).

Columns and labels:
Design in all cases: dose 500 mg/kg
Mus musculus [1] = assay: Effect on Ugt1a7c gene expression in wild type mouse liver at 500 mg/kg for 7 to 14 days dosed through vitamin E-deficient base diet by qPCR method; assay type: ADME, organism-based; settings: in vivo, po
Summary of the method: (§1)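 Male mice on vitamin E deficient diet, switched at eight weeks to the same diet with 500 mg/kg DL-α-tocopheryl acetate (controls kept deficient); killed at nine or 10 weeks, livers flash frozen. Hepatic mRNA by SYBR Green qPCR with 25 ng cDNA and 150 nM primers, triplicate reactions; comparative threshold cycle method against β-actin, fold change versus deficient diet; mean ± SEM, two-tailed t-test.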

Mus musculus [2] = assay: Effect on Ugt1a7c gene expression in male PXR null mouse liver at 500 mg/kg for 7 to 14 days dosed through vitamin E-deficient base diet by qPCR method; assay type: ADME, organism-based; settings: in vivo, po; summary of the method: as §1
Mus musculus [3] = assay: Effect on Ugt2b5 gene expression in wild type mouse liver at 500 mg/kg for 7 to 14 days dosed through vitamin E-deficient base diet by qPCR method; assay type: ADME, organism-based; settings: in vivo, po; summary of the method: as §1
Mus musculus [4] = assay: Effect on Ugt2b34 gene expression in male PXR null mouse liver at 500 mg/kg for 7 to 14 days dosed through vitamin E-deficient base diet by qPCR method; assay type: ADME, organism-based; settings: in vivo, po; summary of the method: as §1
Cyp2b10 = assay: Induction of Cyp2b10 gene expression in wild type mouse liver at 500 mg/kg for 7 to 14 days dosed through vitamin E-deficient base diet by qPCR method; assay type: ADME, organism-based; settings: po, read-out: FC; summary of the method: as §1
Mus musculus [5] = assay: Reduction in Cyp4a10 gene expression in PXR-humanized mouse liver at 500 mg/kg for 7 to 14 days dosed through vitamin E-deficient base diet by qPCR method; assay type: ADME, organism-based; settings: in vivo, po
Summary of the method: (§2)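 Male mice (wild-type, Pxr-null, hPXR; NCI-bred) on vitamin E-deficient diet from 3 weeks of age; at 8 weeks half switched to same base diet supplemented with 500 mg/kg DL-α-tocopheryl acetate, rest kept deficient. Livers harvested at 9 and 10 weeks. qPCR: 25 ng cDNA, 150 nM each primer, SYBR Green, triplicate; comparative Ct vs β-actin; fold change enriched vs deficient diet; mean ± SEM, two-tailed unpaired t-test.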

Cyp2c55 [6] = assay: Induction of Cyp2c55 gene expression in male PXR null mouse liver at 500 mg/kg for 7 to 14 days dosed through vitamin E-deficient base diet by qPCR method; assay type: ADME, organism-based; settings: po, read-out: FC; summary of the method: as §1
Cyp2c55 [7] = assay: Induction of Cyp2c55 gene expression in male PXR-humanized mouse liver at 500 mg/kg for 7 to 14 days dosed through vitamin E-deficient base diet by qPCR method; assay type: ADME, organism-based; settings: po, read-out: FC; summary of the method: as §1
Cyp2c37 = assay: Induction of Cyp2c37 gene expression in male PXR-humanized mouse liver at 500 mg/kg for 7 to 14 days dosed through vitamin E-deficient base diet by qPCR method; assay type: ADME, organism-based; settings: po, read-out: FC; summary of the method: as §1
Mus musculus [8] = assay: Induction of Cyp2c39 gene expression in wild type mouse liver at 500 mg/kg for 7 to 14 days dosed through vitamin E-deficient base diet by qPCR method; assay type: ADME, organism-based; settings: in vivo, po; summary of the method: as §1
Mus musculus [9] = assay: Drug metabolism in male PXR-humanized mouse assessed as urinary alpha-carboxymethylbutylhydroxychroman glucuronide level at 500 mg/kg for 7 to 14 days dosed through vitamin E-deficient base diet by UPLC-ESI-QTOFMS method based metabolomics analysis; assay type: ADME, organism-based, Urine; settings: in vivo, po
Summary of the method: (§3)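 Male mice from three weeks of age on vitamin E deficient diet; at eight weeks, 24 h predose urine in metabolic cages, then half switched to the same diet supplemented with 500 mg/kg DL-α-tocopheryl acetate. 24 h urine collected at nine and 10 weeks. Urinary metabolites quantitated by UPLC-MRM on triple-quadrupole MS against authentic standards and calibration curves, normalized to urinary creatinine (µmol/mmol creatinine); mean ± SEM, two-tailed unpaired t-test.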

Mus musculus [10] = assay: Induction of Cyp2c39 gene expression in male PXR-humanized mouse liver at 500 mg/kg for 7 to 14 days dosed through vitamin E-deficient base diet by qPCR method; assay type: ADME, organism-based; settings: in vivo, po; summary of the method: as §1
Mus musculus [11] = assay: Effect on Ugt1a1 gene expression in male PXR null mouse liver at 500 mg/kg for 7 to 14 days dosed through vitamin E-deficient base diet by qPCR method; assay type: ADME, organism-based; settings: in vivo, po; summary of the method: as §1
Mus musculus [12] = assay: Effect on Ugt1a1 gene expression in male PXR-humanized mouse liver at 500 mg/kg for 7 to 14 days dosed through vitamin E-deficient base diet by qPCR method; assay type: ADME, organism-based; settings: in vivo, po; summary of the method: as §1
Mus musculus [13] = assay: Effect on Ugt1a6b gene expression in male PXR null mouse liver at 500 mg/kg for 7 to 14 days dosed through vitamin E-deficient base diet by qPCR method; assay type: ADME, organism-based; settings: in vivo, po; summary of the method: as §1
Mus musculus [14] = assay: Effect on Ugt1a6b gene expression in male PXR-humanized mouse liver at 500 mg/kg for 7 to 14 days dosed through vitamin E-deficient base diet by qPCR method; assay type: ADME, organism-based; settings: in vivo, po; summary of the method: as §1
Mus musculus [15] = assay: Drug metabolism in male wild type mouse assessed as urinary alpha-carboxymethylbutylhydroxychroman glucuronide level at 500 mg/kg for 7 to 14 days dosed through vitamin E-deficient base diet by UPLC-ESI-QTOFMS method based metabolomics analysis; assay type: ADME, organism-based, Urine; settings: in vivo, po
Mus musculus [16] = assay: Drug metabolism in male PXR null mouse assessed as urinary alpha-carboxyethylhydroxychroman glycine level at 500 mg/kg for 7 to 14 days dosed through vitamin E-deficient base diet by UPLC-ESI-QTOFMS method based metabolomics analysis; assay type: ADME, organism-based, Urine; settings: in vivo, po; summary of the method: as §3
Mus musculus [17] = assay: Induction of Cyp3a11 gene expression in male wild type mouse liver at 500 mg/kg for 7 to 14 days dosed through vitamin E-deficient base diet by qPCR method; assay type: ADME, organism-based; settings: in vivo, po; summary of the method: as §2
Mus musculus [18] = assay: Induction of Cyp3a11 gene expression in male PXR null mouse liver at 500 mg/kg for 7 to 14 days dosed through vitamin E-deficient base diet by qPCR method; assay type: ADME, organism-based; settings: in vivo, po; summary of the method: as §1
Mus musculus [19] = assay: Induction of Cyp3a11 gene expression in male PXR-humanized mouse liver at 500 mg/kg for 7 to 14 days dosed through vitamin E-deficient base diet by qPCR method; assay type: ADME, organism-based; settings: in vivo, po; summary of the method: as §2
Mus musculus [20] = assay: Induction of Cyp4f13 gene expression in male PXR null mouse liver at 500 mg/kg for 7 to 14 days dosed through vitamin E-deficient base diet by qPCR method; assay type: ADME, organism-based; settings: in vivo, po; summary of the method: as §2
Mus musculus [21] = assay: Induction of Cyp4f13 gene expression in male PXR-humanized mouse liver at 500 mg/kg for 7 to 14 days dosed through vitamin E-deficient base diet by qPCR method; assay type: ADME, organism-based; settings: in vivo, po; summary of the method: as §2
Mus musculus [22] = assay: Induction of Cyp4f14 gene expression in male PXR-humanized mouse liver at 500 mg/kg for 7 to 14 days dosed through vitamin E-deficient base diet by qPCR method; assay type: ADME, organism-based; settings: in vivo, po; summary of the method: as §2
Mus musculus [23] = assay: Induction of Cyp4f14 gene expression in male PXR null mouse liver at 500 mg/kg for 7 to 14 days dosed through vitamin E-deficient base diet by qPCR method; assay type: ADME, organism-based; settings: in vivo, po; summary of the method: as §2
Mus musculus [24] = assay: Induction of Cyp4f15 gene expression in male PXR null mouse liver at 500 mg/kg for 7 to 14 days dosed through vitamin E-deficient base diet by qPCR method; assay type: ADME, organism-based; settings: in vivo, po; summary of the method: as §2
Mus musculus [25] = assay: Induction of Cyp4f15 gene expression in wild type mouse liver at 500 mg/kg for 7 to 14 days dosed through vitamin E-deficient base diet by qPCR method; assay type: ADME, organism-based; settings: in vivo, po; summary of the method: as §2
Mus musculus [26] = assay: Induction of Cyp4f18 gene expression in male PXR-humanized mouse liver at 500 mg/kg for 7 to 14 days dosed through vitamin E-deficient base diet by qPCR method; assay type: ADME, organism-based; settings: in vivo, po; summary of the method: as §2
Mus musculus [27] = assay: Induction of Cyp4f18 gene expression in male PXR null mouse liver at 500 mg/kg for 7 to 14 days dosed through vitamin E-deficient base diet by qPCR method; assay type: ADME, organism-based; settings: in vivo, po; summary of the method: as §2

Activity (Mus musculus [1]): Not Active
Activity (Mus musculus [2]): Not Active
Activity (Mus musculus [3]): Not Active
Activity (Mus musculus [4]): Not Active
fold induction (Cyp2b10): 7.3
fold change (FC) (Mus musculus [5]): 2.4
fold induction (Cyp2c55 [6]): 2.2
fold induction (Cyp2c55 [7]): 2.9
fold induction (Cyp2c37): 2
Activity (Mus musculus [8]): Not Active
Activity (Mus musculus [10]): Not Active
Activity (Mus musculus [11]): Not Active
Activity (Mus musculus [12]): Not Active
Activity (Mus musculus [13]): Not Active
Activity (Mus musculus [14]): Not Active
Activity (Mus musculus [17]): Active
Activity (Mus musculus [18]): Not Active
Activity (Mus musculus [19]): Not Active
Activity (Mus musculus [20]): Not Active
Activity (Mus musculus [21]): Not Active
Activity (Mus musculus [22]): Not Active
Activity (Mus musculus [23]): Not Active
Activity (Mus musculus [24]): Not Active
Activity (Mus musculus [25]): Not Active
Activity (Mus musculus [26]): Not Active
Activity (Mus musculus [27]): Not Active
Compound: CC(=O)Oc1c(C)c(C)c2c(c1C)CCC(C)(CCCC(C)CCCC(C)CCCC(C)C)O2 (racemic) [alpha-TOCHOPHERYL ACETATE]
Drug metabolism (Mus musculus [9]): metabolite_detected
Drug metabolism (Mus musculus [15]): metabolite_detected
Drug metabolism (Mus musculus [16]): metabolite_detected
